According to ChEMBL document CHEMBL6083194, “Discovery and evaluation of 3-(2-isocyanobenzyl)-1H-indole derivatives as potential quorum sensing inhibitors for the control of Pseudomonas aeruginosa infections in vitro” (RSC Med Chem, 2024):
In brackets after ≈: the same amount, converted by molar mass. Activity calls are given as the source filed them. The calls are words filed in the database; no cut-off is given here.

Tests used:
[1] = Inhibition of quorum sensing system in Pseudomonas aeruginosa PAO1 assessed as reduction in 3-oxo-C12-HSL level at 25 ug/ml incubated for 24 hrs by LC-MS/MS method; details: dose 25.0 µg/ml
Pseudomonas aeruginosa [2] = assay: Antibacterial activity against Pseudomonas aeruginosa PAO1 assessed as bacterial growth inhibition at 6.25 to 25 ug/ml by serial dilution method; format: functional, organism-based; details: dose 6.25-25 µg/ml
Outline: (§1)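 PAO1 in LB, 37 °C. MIC by CLSI 2-fold serial dilution in Mueller–Hinton broth, inoculum 1–5 × 10^5 CFU mL−1, DMSO stocks. Growth curves: overnight culture diluted to OD600 = 0.05, subcultured to mid-log, rediluted to OD600 = 0.05, 3 mL with compound; OD620 read at 1, 3, 5, 7, 9, 11 and 24 h at 37 °C; DMSO negative control.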

Pseudomonas aeruginosa [3] = assay: Induction of biofilm eradication in Pseudomonas aeruginosa PAO1 at 6.25 ug/ml by crystal violet staining based assay; format: functional; details: dose 6.25 µg/ml
Outline: (§2)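 PAO1 biofilms grown overnight at 37 °C in LB in 24-well plates, washed with PBS, then fresh LB with compound added and grown overnight again. Washed, methanol-fixed, crystal violet stained, ethanol solubilised, read at OD570. DMSO negative, resveratrol positive control.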

[4] = Cytotoxicity against MEF at 100 to 1024 ug/ml; format: toxicity, cell-based; details: mouse, dose 100-1024 µg/ml
[5] = Inhibition of quorum sensing system in Pseudomonas aeruginosa PAO1 assessed as reduction in C4-HSL level at 25 ug/ml incubated for 24 hrs by LC-MS/MS method; details: dose 25.0 µg/ml
Pseudomonas aeruginosa [6] = assay: Anti-virulence effect in Pseudomonas aeruginosa PAO1 assessed as inhibition of pyocyanin production at 25 ug/ml; format: functional; design: scale not given: the % may be the effect or the level left; details: dose 25 µg/ml
Outline: (§3)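 Overnight PAO1 culture in LB at 37 °C, diluted to OD600 0.05 and subcultured 5–7 h to mid-log phase, then re-diluted to OD600 0.05. Grown 18 h at 37 °C and 200 rpm with compound (6.25, 12.5, 25 μg mL−1) or DMSO. Supernatant extracted into chloroform, back-extracted into 0.2 M HCl, read at 520 nm.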

Pseudomonas aeruginosa [7] = assay: Inhibition of biofilm formation in Pseudomonas aeruginosa PAO1 at 6.25 ug/ml incubated for 24 hrs crystal violet staining based assay; format: functional
Outline: (§4)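 PAO1 grown statically for 24 h in LB ± compound in 24-well plates. Planktonic cells removed; attached cells stained with 0.05% crystal violet, rinsed, dissolved in 95% ethanol, read at OD570. DMSO negative, resveratrol positive control; SD from three independent experiments.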

Pseudomonas aeruginosa [8] = assay: Induction of biofilm eradication in Pseudomonas aeruginosa PAO1 at 25 ug/ml by crystal violet staining based assay; format: functional; details: dose 25 µg/ml; outline: as §2
Pseudomonas aeruginosa [9] = assay: Downregulation of sucD gene expression in Pseudomonas aeruginosa PAO1 assessed as fold decrease at 25 ug/ml by RT-qPCR analysis; format: functional; details: dose 25 µg/ml
[10] = Inhibition of quorum sensing system in Pseudomonas aeruginosa PAO1 assessed as reduction in 3-oxo-C12-HSL level at 50 ug/ml incubated for 24 hrs by LC-MS/MS method; details: dose 50.0 µg/ml
Pseudomonas aeruginosa [11] = assay: Downregulation of sdhB gene expression in Pseudomonas aeruginosa PAO1 assessed as fold decrease at 25 ug/ml by RT-qPCR analysis; format: functional; details: dose 25 µg/ml
Pseudomonas aeruginosa [12] = assay: Downregulation of pqsR gene expression in Pseudomonas aeruginosa PAO1 assessed as fold decrease at 25 ug/ml by RT-qPCR analysis; format: functional; details: dose 25 µg/ml
Erythrocyte = assay: Cytotoxicity against mouse RBC at 100 to 1024 ug/ml; format: toxicity, cell-based; details: dose 100-1024 µg/ml
Pseudomonas aeruginosa [13] = assay: Inhibition of biofilm formation in Pseudomonas aeruginosa PAO1 at 12.5 ug/ml incubated for 24 hrs crystal violet staining based assay; format: functional; outline: as §4
Pseudomonas aeruginosa [14] = assay: Inhibition of biofilm formation in Pseudomonas aeruginosa PAO1 incubated for 24 hrs crystal violet staining based SEM assay; format: functional, organism-based
Pseudomonas aeruginosa [15] = assay: Induction of biofilm eradication in Pseudomonas aeruginosa PAO1 at 12.5 ug/ml by crystal violet staining based assay; format: functional; details: dose 12.5 µg/ml; outline: as §2
[16] = Inhibition of quorum sensing system in Pseudomonas aeruginosa PAO1 assessed as reduction in C4-HSL level at 6.25 to 25 ug/ml incubated for 24 hrs by LC-MS/MS method; details: dose 6.25-25 µg/ml
Pseudomonas aeruginosa [17] = assay: Anti-virulence effect in Pseudomonas aeruginosa PAO1 assessed as inhibition of pyocyanin production at 6.25 ug/ml; format: functional; design: scale not given: the % may be the effect or the level left; details: dose 6.25 µg/ml; outline: as §3
Pseudomonas aeruginosa [18] = assay: Downregulation of sodB gene expression in Pseudomonas aeruginosa PAO1 assessed as fold decrease at 25 ug/ml by RT-qPCR analysis; format: functional; details: dose 25.0 µg/ml
Pseudomonas aeruginosa [19] = assay: Downregulation of lasR gene expression in Pseudomonas aeruginosa PAO1 assessed as fold decrease at 25 ug/ml by RT-qPCR analysis; format: functional; details: dose 25 µg/ml
Pseudomonas aeruginosa [20] = assay: Inhibition of biofilm formation in Pseudomonas aeruginosa PAO1 assessed as reduction in biofilm by measuring scattered appearance at 25 ug/ml incubated for 24 hrs by scanning electron microscopic assay; format: functional, organism-based; details: dose 25.0 µg/ml
Outline: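 PAO1 biofilms on coverslips treated with compound at 6.25, 12.5 or 25 μg mL−1 or DMSO. Coverslips PBS-washed, fixed in 2.5% glutaraldehyde, ethanol-dehydrated, freeze-dried, gold-coated and imaged by SEM.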

Pseudomonas aeruginosa [21] = assay: Antibacterial activity against Pseudomonas aeruginosa PAO1 by serial dilution method; format: functional; outline: as §1
Pseudomonas aeruginosa [22] = assay: Inhibition of biofilm formation in Pseudomonas aeruginosa PAO1 at 25 ug/ml incubated for 24 hrs crystal violet staining based assay; format: functional; outline: as §4
Pseudomonas aeruginosa [23] = assay: Anti-virulence effect in Pseudomonas aeruginosa PAO1 assessed as inhibition of rhamnolipid production at 25 ug/ml; format: functional; design: scale not given: the % may be the effect or the level left; details: dose 25 µg/ml
Outline: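 PAO1 culture supernatant from growth with compound (6.25–25 μg mL−1) at 37 °C and 180 rpm, or with DMSO or RSV (25 μg mL−1) as controls. Orcinol assay: 100 μL sample plus 0.19% orcinol in 53% H2SO4, heated 30 min at 80 °C, cooled, read at 421 nm. At least three experiments in triplicate.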

[24] = Inhibition of quorum sensing system in Chromobacterium violaceum CV026
Outline: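 Plate screen. CV026 grown overnight in LB with 50 μg ml−1 kanamycin; 15 μl seeded into 15 ml LB agar (1.0% agarose) containing 20 μM C4-HSL. PAO1 plates run in parallel. Test colonies inoculated by toothpick, incubated overnight at 37 °C. Ring of colourless viable cells around the colony scored as inhibition.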

Pseudomonas aeruginosa [25] = assay: Anti-virulence effect in Pseudomonas aeruginosa PAO1 assessed as inhibition of pyocyanin production; format: functional, organism-based; outline: as §3
Pseudomonas aeruginosa [26] = assay: Anti-virulence effect in Pseudomonas aeruginosa PAO1 assessed as decrease in protease level at 25 ug/ml; format: functional; design: scale not given: the % may be the effect or the level left; details: dose 25 µg/ml
Outline: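 Overnight PAO1 culture diluted 1:100 into LB with compound (6.25–25 μg mL−1), grown at 37 °C and 180 rpm; DMSO and RSV (25 μg mL−1) as controls. Culture supernatant mixed with 2% azocasein in 1 M Tris–HCl pH 8.0 for 15 min at 37 °C. Reaction stopped with 10% TCA, centrifuged, NaOH added, read at OD440.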

Compound: Cc1cccc(C#N)c1Cc1c[nH]c2ccccc12
- inhibition [1]: 60%
- Activity (Pseudomonas aeruginosa [2]): inactive
- Activity (Pseudomonas aeruginosa [3]): 43%
- Activity [4]: Toxic
- inhibition [5]: 51%
- Activity (Pseudomonas aeruginosa [6]): 73%
- inhibition at 6.25 µg/mL (Pseudomonas aeruginosa [7]): 32%
- Activity (Pseudomonas aeruginosa [8]): 57%
- fold change (FC) (Pseudomonas aeruginosa [9]): 5.65
- inhibition [10]: 41%
- fold change (FC) (Pseudomonas aeruginosa [11]): 2.87
- fold change (FC) (Pseudomonas aeruginosa [12]): 7.41
- Activity (Erythrocyte): Toxic
- inhibition at 12.5 µg/mL (Pseudomonas aeruginosa [13]): 53%
- inhibition (Pseudomonas aeruginosa [14]): Dose-dependent-effect
- Activity (Pseudomonas aeruginosa [15]): 50%
- inhibition [16]: Active
- Activity (Pseudomonas aeruginosa [17]): 41%
- fold change (FC) (Pseudomonas aeruginosa [18]): 1.82
- fold change (FC) (Pseudomonas aeruginosa [19]): 4.42
- inhibition (Pseudomonas aeruginosa [20]): Active
- MIC (Pseudomonas aeruginosa [21]): 96 µg/mL (≈ 390 µM)
- inhibition at 25 µg/mL (Pseudomonas aeruginosa [22]): 70%
- Activity (Pseudomonas aeruginosa [23]): 23%
- inhibition [24]: Active; Showed Higher Activity
- Activity (Pseudomonas aeruginosa [25]): Dose-dependent-effect
- Activity (Pseudomonas aeruginosa [26]): 51%
